This is an account of results in article PMC12272725 (Chemical Science, 2025).

Format in all cases: cell-based, human
For assay [1], the system named is A549 cells. In short, it runs like this:
(§1)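 Human cells (A549 lung cancer, RPE-1 non-cancerous epithelial) were incubated with test compound for 4 h, the medium was replaced, and the cells were either irradiated or kept dark, then incubated a further 48 h. Viability was read by resazurin. Irradiation was 510 nm for 10 min (non-extended BODIPYs) or 645 nm (extended BODIPYs). IC50 was found dark and irradiated. […]. PPIX was the positive control.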

The subject of assay [2] is RPE-1 cells. In short, it runs like this: as §1
Assay [3] has as its system A549 cells. As to the kind of experiment: Intracellular total ROS generation, DCFH trap, A549 cells. The conditions noted are these: A549, 5 μM, 645 nm for 1 h. The gist of the method:
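A549 cells were loaded with the total-ROS trap dichlorodihydrofluorescein (DCFH) and test compound, then irradiated at 645 nm for 1 h at 37 °C. The trap's fluorescence gave intracellular ROS generation. DCFH alone was the control.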

Where [4] appears, read: read-out: IC50 upon 645 nm irradiation, 645 nm for 1 h (9.00 J/cm2).

Where two headings read alike, the source gives them in different places. Where only a bound is given, the exact number is not on record here.

`C=CC1=C(C)c2cc3[nH]c(cc4nc(cc5[nH]c(cc1n2)c(C)c5CCC(=O)O)C(CCC(=O)O)=C4C)c(C)c3C=C` [PPIX]: the Phototoxicity index was found to be 220 ± 30 in assay [1] (510 nm for 10 min), 111 ± 4 in assay [1] (645 nm for 1 h), 350 ± 120 in assay [2] (510 nm for 10 min) and 360 ± 160 in assay [2] (645 nm for 1 h). Besides, the IC50 in assay [1] (setting [4]) is 900 ± 30 nM; in assay [2] (read-out: IC50 in the dark, dark, Table 3 (645 nm series)), greater than 100000 nM; in assay [2] (read-out: IC50 upon 510 nm irradiation, 510 nm for 10 min (2.44 J/cm2)), 300 ± 100 nM; in assay [2] (setting [4]), 300 ± 100 nM. Also, the “Intracellular ROS generation” value in assay [3] is given as “elevated above control”.
